These results are taken from ChEMBL document CHEMBL1125159, “Synthesis and antihyperglycemic activity of novel 5-(naphthalenylsulfonyl)-2,4-thiazolidinediones” (J Med Chem, 1990).

Each structure is given as a SMILES string. Activity calls are given as the source filed them. The rule behind the calls is not given here.

As a reminder, the pKa is the pH at which an ionisable group is half protonated. The low end stands for a group that gives up its proton readily, the high end for a group that holds its proton tightly.

The species named for data set [1] is Mus musculus. As to the kind of experiment: Decrease in blood glucose in mice compared to vehicle controls. It is filed as functional, organism-based. An outline of the steps: (§1)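 Male genetically diabetic db/db mice (C57BL/KsJ, 3–7 months old), 4–6 per group. Compound 100 mg/kg given by oral gavage once daily for 4 days in 2% Tween 80/saline. Mice fasted 18 h before the final dose. Insulin 0.5 unit/kg sc given 2 h after drug. Tail-tip blood taken 2 h later from unanesthetized mice. Plasma glucose reported as percent change versus vehicle group, mean ± SE.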

The species named for data set [2] is Mus musculus. As to the kind of experiment: Percent decrease in blood glucose relative to vehicle-treated group with use of four to six mice. Format: functional. In outline: as §1
Data set [3] in a line: Ionization constant for the compound. It is filed as physicochemical.
In data set [4] the test system is Rattus norvegicus. Put plainly: Evaluated for the blood lactate level in 24 hr fasted Sprague-Dawley rats at a dose of 200 mg/kg/day in four divided doses administered intraperitoneally. Particulars: route intraperitoneal. It is filed as functional. An outline of the steps:
(§2)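 24 h-fasted Sprague-Dawley rats were dosed ip at 200 mg/kg per day in four divided doses. They were then anesthetized with halothane and blood was drawn from the iliac artery for blood lactate and plasma glucose. N = 8 rats per group, compared with vehicle (p < 0.05).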

In data set [5] the test system is Rattus norvegicus. Put plainly: Evaluated for the plasma glucose level in 24 hr fasted Sprauge-Dawley rats at a dose of 200 mg/kg/day in four divided doses administered intraperitoneally. It is filed as functional, organism-based. An outline of the steps: as §2
The test system of data set [6] is Rattus norvegicus. As to the kind of experiment: Blood lactate level in 24 hr fasted Sprauge-Dawley rats at a dose of 200 mg/kg per day in four divided doses which were administered intraperitoneally,. Format: functional. The following applies: route intraperitoneal. An outline of the steps:
as §2

In data set [7] the test system is Rattus norvegicus. Put plainly: Plasma glucose level in 24 hr fasted Sprauge-Dawley rats at a dose of 200 mg/kg per day in four divided doses which were administered intraperitoneally. Format: functional, organism-based. An outline of the steps:
as §2

The subject of data set [8] is Mus musculus. Put plainly: Plasma glucose level in diabetic db/db mice at a dose of 100 mg/kg per day for four days administered orally after fed state.
The test system of data set [9] is Mus musculus. As to the kind of experiment: Plasma glucose level in diabetic db/db mice at a dose of 100 mg/kg per day for four days administered orally after 18-h fasted state.
In data set [10] the test system is Rattus norvegicus. As to the kind of experiment: Blood lactate level in 24 hr fasted Sprauge-Dawley rats at a dose of 200 mg/kg per day in four divided doses which were administered intraperitoneally. It is filed as functional. Particulars: route intraperitoneal. An outline of the steps:
as §2

As to `O=C1NC(=O)C(Sc2ccc3ccccc3c2Br)S1` (stereo unspecified), the Decrease result in the data set filed under Mus musculus [1] was “inactive”. As for `O=C1NC(=O)C(Sc2ccc3cc(O)ccc3c2)S1` (stereo unspecified), the Decrease in the data set listed under Mus musculus [2] was -19%.

In the case of `O=C1NC(=O)C(S(=O)(=O)c2ccc3ccccc3c2Br)S1` (stereo unspecified), the Decrease entry in the data set listed under Mus musculus [1] is “inactive”. With `COc1ccc2c(S(=O)(=O)C3SC(=O)NC3=O)cccc2c1C(F)(F)F` (stereo unspecified), the Decrease in the data set filed under Mus musculus [2] is given as -40%.

Consider `COc1ccc2cc(S(=O)(=O)C3SC(=O)NC3=O)ccc2c1C(F)(F)F` (stereo unspecified), for which the Decrease entry in the data set filed under Mus musculus [1] is “inactive”. Same read-out and setting: with `CC1(S(=O)(=O)c2cccc3ccccc23)SC(=O)NC1=O` (stereo unspecified) the entry was “inactive”; with `O=C1NC(=O)C(Sc2ccc3cc(O)c(O)cc3c2)S1` (stereo unspecified), “inactive”. On to `O=C1NC(=O)C(Cc2ccc3ccccc3c2)S1` (stereo unspecified), for which, in the data set listed under Mus musculus [2], the Decrease is -38%. Also, the pKa in [3] is 6.83.

Consider `O=C1NC(=O)C(S(=O)(=O)Cc2ccc3ccccc3c2)S1` (stereo unspecified), for which the Decrease result in the data set listed under Mus musculus [1] was “inactive”. In the case of `O=C1NC(=O)C(S(=O)(=O)c2ccc3cc(OCc4ccccc4)ccc3c2)S1` (stereo unspecified), the Decrease entry in the data set filed under Mus musculus [1] is “inactive”. As for `O=C1NC(=O)C(CSc2ccc3ccccc3c2)S1` (stereo unspecified), the Decrease result in the data set listed under Mus musculus [1] is “inactive”. In the data set on Rattus norvegicus [4], `N=C(N)NC(=N)NCCc1ccccc1` [PHENFORMIN] had a Blood lactate of 12.2 mg/dL. This compound also returned a Plasma glucose level in the data set on Rattus norvegicus [5] of 85 mg/dL. On to `COc1ccc2cc(SC3SC(=O)NC3=O)ccc2c1C(F)(F)F` (stereo unspecified), for which the Decrease in the data set filed under Mus musculus [2] is -32%. Consider `COc1ccc2cc(S(=O)(=O)C3SC(=O)NC3=O)ccc2c1Br` (stereo unspecified), for which, in the data set listed under Mus musculus [1], the Decrease result is “inactive”. On the same count and under the same terms, for `CC1(COc2ccc(S(=O)(=O)C3SC(=O)NC3=O)cc2)CCCCC1` (stereo unspecified) the value was “inactive”; for `CCCCCCCCSC1SC(=O)NC1=O` (stereo unspecified), “inactive”; for `CCCCCCCCS(=O)(=O)C1SC(=O)NC1=O` (stereo unspecified), “inactive”.

For `CN1C(=O)SC(C)(S(=O)(=O)c2cccc3c(Br)cccc23)C1=O` (stereo unspecified), the Decrease entry in the data set listed under Mus musculus [1] was “inactive”. Turning to `CCOC(=O)Oc1cc2ccc(S(=O)(=O)C3SC(=O)NC3=O)cc2cc1OC(=O)OCC` (stereo unspecified), the Decrease entry in the data set filed under Mus musculus [1] was “inactive”. Turning to `O=C1NC(=O)C(S(=O)(=O)c2ccc3ccccc3c2)S1` (stereo unspecified), the Decrease in the data set filed under Mus musculus [2] was -63%. In addition, the Blood lactate in the data set on Rattus norvegicus [6] was 7.2 mg/dL. Also, the Plasma glucose level in the data set with Rattus norvegicus [7] came to 77 mg/dL; in the data set with Mus musculus [8], 352 mg/dL; in the data set on Mus musculus [9] it was 243 mg/dL. In addition, the pKa in data set [3] worked out at 3.95. `CN1C(=O)SC(S(=O)(=O)c2cccc3c(Br)cccc23)C1=O` (stereo unspecified): the Decrease result in the data set listed under Mus musculus [1] was “inactive”. Still for that read-out and setting: for `COc1cccc2cccc(S(=O)(=O)C3SC(=O)NC3=O)c12` (stereo unspecified) the value was “inactive”. In the case of `CC1(COc2ccc(CC3SC(=O)NC3=O)cc2)CCCCC1` (stereo unspecified) [CIGLITAZONE], in the data set filed under Mus musculus [2], the Decrease is reported as -35%. In the data set with Rattus norvegicus [10], this compound yielded a Blood lactate of 8 mg/dL. For the same compound, the Plasma glucose level was 83 mg/dL in the data set on Rattus norvegicus [7], 313 mg/dL in the data set with Mus musculus [8] and 285 mg/dL with Mus musculus [9]. Besides, the pKa in data set [3] amounted to 6.82. Turning to `O=C1NC(=O)C(S(=O)(=O)c2ccc(Br)cc2)S1` (stereo unspecified), the Decrease result in the data set filed under Mus musculus [1] was “inactive”. On to `O=C1NC(=O)C(S(=O)(=O)c2cccc3ccccc23)S1` (stereo unspecified), for which the Decrease in the data set filed under Mus musculus [2] is given as -34%. For `CCOC(=O)Oc1ccc2cc(SC3SC(=O)NC3=O)ccc2c1` (stereo unspecified), the Decrease result in the data set listed under Mus musculus [1] is “inactive”.

Turning to `CCOC(=O)Oc1cc2ccc(SC3SC(=O)NC3=O)cc2cc1OC(=O)OCC` (stereo unspecified), in the data set listed under Mus musculus [2], the Decrease is recorded as -22%.

On to `O=C1NC(=O)C(Sc2ccc3ccccc3c2)S1` (stereo unspecified), for which, in the data set filed under Mus musculus [2], the Decrease was -29%. Further, the pKa in data set [3] was found to be 5.58.

Regarding `O=C1NC(=O)C(S(=O)(=O)c2ccc(F)cc2)S1` (stereo unspecified), in the data set filed under Mus musculus [1], the Decrease entry was “inactive”.

For `CCOC(=O)Oc1ccc2cc(S(=O)(=O)C3SC(=O)NC3=O)ccc2c1` (stereo unspecified), the Decrease entry in the data set listed under Mus musculus [1] was “inactive”. As to `O=C1NC(=O)C(S(=O)(=O)c2cccc3c(Br)cccc23)S1` (stereo unspecified), the Decrease in the data set listed under Mus musculus [2] was -29%. For `O=C1NC(=O)C(Oc2ccc3ccccc3c2)S1` (stereo unspecified), the Decrease entry in the data set listed under Mus musculus [1] is “inactive”.

For `O=C1NC(=O)C([S+]([O-])c2ccc3ccccc3c2)S1` (stereo unspecified), the Decrease result in the data set filed under Mus musculus [1] was “inactive”.
